The record followed here is ChEMBL document CHEMBL4725302, “Isosteres of ester derived glucose uptake inhibitors” (Bioorg Med Chem Lett, 2020).

The structures appear in SMILES notation.

By inhibition is commonly meant the drop in the measured response relative to a control, in per cent. In general, IC50 refers to the concentration at which inhibition is half-maximal.

One data set deals with A549. The experiment in a line: Antitumor activity in human A549 cells xenografted in NU/J mouse assessed as reduction in tumor volume at 10 mg/kg, ip administered for 10 weeks and measured for every 7 day relative to control. The data set is classed as functional. Further details: scale not given: the % may be the effect or the level left. A general note: A xenograft is tissue or cells of one species grown in another, often human tumour cells in immunodeficient mice.

Data set [1] relates to NCI-H1299. As to the kind of experiment: Antiproliferative activity against human NCI-H1299 cells assessed as reduction in cell viability at 30 uM incubated for 48 hrs by MTT assay relative to control. The format is functional. The essentials:
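H1299 cells seeded at 5,000 per well, exposed in hexads to compound at 30 µM or DMSO (<0.5% v/v) for 48 h. MTT then added for 4 h and absorbance read at 570 nm. Conditions run in triplicate, quadruplicate or hexad, experiment repeated at least once; mean ± standard deviation.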

Data set [2] in a line: Stability in human serum assessed as compound remaining incubated for 1 hr. The data set is classed as ADME, cell-free. Conditions: read-out: Stabilty.
Data set [3] in a line: Inhibition of glucose uptake in human NCI-H1299 cells at 30 uM incubated for 10 mins followed by […][3H]2-deoxyglucose and glucose addition and measured after 30 mins by scintillation counting method relative to control. The format is functional. Conditions: NCI-H1299, 10 min. The essentials:
(§1)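 H1299 cells held 2 h in serum-free medium, then 30 min in KRP buffer. Treated ±30 µM compound for 10 min, then 37 MBq/L [3H]2-deoxyglucose plus 1 mmol/L glucose in KRP for 30 min uptake. Washed twice with ice-cold PBS, lysed in NaOH, radioactivity by scintillation counting. Replicates triplicate to hexad, repeated at least once; mean ± standard deviation.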

Data set [4] is described as follows: Stability in human serum assessed as reduction in A549 cell viability at 30 uM measured upto 12 hrs by resazurin assay. The data set is classed as cell-free. Put shortly: (§2)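 Compound at 30 µM preincubated at 37 °C in DMEM with 10% FBS and 1% Pen/Strep for 0, 1, 2, 4, 6, 9, 12, 24, 48 and 72 h. This medium then applied for 24 h to 5 x 10^3 A549 cells (grown overnight, washed twice with PBS). Resazurin added for 30 min, fluorescence Ex 560/Em 590, normalized to DMSO mock.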

Data set [5] is described as follows: Stability in human serum assessed as reduction in A549 cell viability at 30 uM measured upto 72 hrs by resazurin assay. The format is cell-free. The essentials:
as §2
In general terms: Resazurin is reduced to fluorescent resorufin, in cell work by metabolically active cells.

The test system of data set [6] is NCI-H1299. As to the kind of experiment: Antiproliferative activity against human NCI-H1299 cells assessed as reduction in cell viability incubated for 48 hrs by MTT assay. The format is functional, cell-based. Conditions: NCI-H1299, 48 h. A general note: Tetrazolium dyes change colour on reduction, which living cells bring about.
Data set [7] in a line: Inhibition of glucose uptake in human NCI-H1299 cells incubated for 10 mins followed by […][3H]2-deoxyglucose and glucose addition and measured after 30 mins by scintillation counting method. The format is functional, cell-based. Put shortly: as §1

Regarding `O=C(Oc1cccc(F)c1OC(=O)c1cccc(O)c1)c1cccc(O)c1`, the Activity in the data set on A549 is recorded as 70%. Also, the inhibition at 30 µM in the data set on NCI-H1299 [1] was 56.9%; in data set [3], 92.8%. In addition, the remaining at 1 h in data set [2] was 25%. Also, the Stabilty entry in data set [4] is listed as “Unstable”.

Consider `Cc1ccc(C(=O)Nc2ccc(Cl)cc2NC(=O)c2ccc(C)c(O)c2)cc1O`, for which the inhibition at 30 µM in the data set with NCI-H1299 [1] amounted to 55%; in data set [3], 84.8%.

`O=C(Nc1ccc(Cl)cc1NC(=O)c1cc(O)ccc1Cl)c1cc(O)ccc1Cl`: the values for the inhibition at 30 µM (with NCI-H1299 [1]; in data set [3]) were 45.3% and 89.9%, respectively.

Regarding `O=C(Nc1ccc(Cl)cc1NC(=O)c1ccc(Br)c(O)c1)c1ccc(Br)c(O)c1`, the inhibition at 30 µM in the data set on NCI-H1299 [1] stood at 54.6%; in data set [3], 97.3%.

In the case of `Cc1ccc(O)cc1CNc1ccc(Cl)cc1NCc1cc(O)ccc1C`, the inhibition at 30 µM with NCI-H1299 [1] came to 46.3%; in data set [3], 82.9%.

For `Oc1cc(CNc2ccc(Cl)cc2NCc2ccc(Cl)c(O)c2)ccc1Cl`, the inhibition at 30 µM in the data set on NCI-H1299 [1] is 70.9%; in data set [3] it was 52.4%.

In the case of `O=C(Nc1ccc(Cl)cc1NC(=O)c1ccc(Cl)c(O)c1)c1ccc(Cl)c(O)c1`, the inhibition at 30 µM in the data set on NCI-H1299 [1] was found to be 19%; in data set [3] it was 85.2%.

In the case of `O=C(Nc1ccc(Cl)cc1NC(=O)c1ccc(F)c(O)c1)c1ccc(F)c(O)c1`, the inhibition at 30 µM with NCI-H1299 [1] was 25.7%; in data set [3] it was 47.8%.

On to `Oc1cccc(SCc2cccc(F)c2CSc2cccc(O)c2)c1`, for which the inhibition at 30 µM is -2% with NCI-H1299 [1] and 98.1% in data set [3].

Turning to `Oc1cccc(CNc2ccc(F)cc2NCc2cccc(O)c2)c1`, the inhibition at 30 µM in the data set with NCI-H1299 [1] turned out to be 37.7%; in data set [3], 39.2%.

As for `O=C(Nc1ccc(Cl)cc1NC(=O)c1cc(O)cc(Cl)c1)c1cc(O)cc(Cl)c1`, the inhibition at 30 µM with NCI-H1299 [1] stood at 61.3%; in data set [3] it was 60.6%.

As for `Oc1cc(Cl)cc(CNc2ccc(Cl)cc2NCc2cc(O)cc(Cl)c2)c1`, the inhibition at 30 µM in the data set with NCI-H1299 [1] is 47.6%; in data set [3], 81.7%.

As for `O=C(Nc1ccc(Cl)cc1NC(=O)c1cccc(O)c1)c1cccc(O)c1`, the results for the inhibition at 30 µM (in the data set on NCI-H1299 [1]; in data set [3]) were 5.9% and 83.7%, respectively.

As to `Cc1ccc(O)cc1C(=O)Nc1ccc(Cl)cc1NC(=O)c1cc(O)ccc1C`, the inhibition at 30 µM (in the data set with NCI-H1299 [1]; in data set [3]) was 21% throughout.

Turning to `Oc1cccc(OCc2cccc(F)c2COc2cccc(O)c2)c1`, the inhibition at 30 µM with NCI-H1299 [1] was -1.4%; in data set [3] it was 89.5%.

Consider `Oc1cccc(COc2cccc(F)c2OCc2cccc(O)c2)c1`, for which the inhibition at 30 µM in the data set on NCI-H1299 [1] was 10.6%; in data set [3], 92.6%.

`[O-][S+](Cc1cccc(F)c1C[S+]([O-])c1cccc(O)c1)c1cccc(O)c1` (configuration not stated): the inhibition at 30 µM worked out at 0.2% in the data set on NCI-H1299 [1] and 17.2% in data set [3].

As for `Cc1ccc(CNc2ccc(Cl)cc2NCc2ccc(C)c(O)c2)cc1O`, the inhibition at 30 µM in the data set on NCI-H1299 [1] is 77.5%; in data set [3], 93.7%. Further, in data set [5], the Stabilty entry was “Stable”. The values for the IC50 (in the data set on NCI-H1299 [6]; in data set [7]) were 7 µM and 1.9 µM, respectively.

For `O=S(=O)(Cc1cccc(F)c1CS(=O)(=O)c1cccc(O)c1)c1cccc(O)c1`, the inhibition at 30 µM is 11.8% in the data set on NCI-H1299 [1] and 61.4% in data set [3].

Consider `Oc1cccc(CNc2ccc(Cl)cc2NCc2cccc(O)c2)c1`, for which the inhibition at 30 µM in the data set with NCI-H1299 [1] came to 56.6%; in data set [3], 52.2%.

As to `O=C(Nc1ccc(F)cc1NC(=O)c1cccc(O)c1)c1cccc(O)c1`, the inhibition at 30 µM came out at 5.7% in the data set with NCI-H1299 [1] and 89.7% in data set [3].

Take `COc1ccc(C(=O)Nc2ccc(Cl)cc2NC(=O)c2ccc(OC)c(O)c2)cc1O`: the figures for the inhibition at 30 µM (in the data set with NCI-H1299 [1]; in data set [3]) were 26% and 39.5%, respectively.

Consider `Oc1cccc(CNc2cccc(F)c2NCc2cccc(O)c2)c1`, for which the inhibition at 30 µM with NCI-H1299 [1] was 5%; in data set [3], 54.8%.

Regarding `Cc1cc(O)cc(C(=O)Nc2ccc(Cl)cc2NC(=O)c2cc(C)cc(O)c2)c1`, the inhibition at 30 µM in the data set on NCI-H1299 [1] was determined as 84.7%; in data set [3] it was 61.4%.

In the case of `O=C(Nc1cccc(F)c1NC(=O)c1cccc(O)c1)c1cccc(O)c1`, the inhibition at 30 µM was 33.4% in the data set on NCI-H1299 [1] and 20% in data set [3].

For `Oc1cc(CNc2ccc(Cl)cc2NCc2ccc(Br)c(O)c2)ccc1Br`, the figures for the inhibition at 30 µM (in the data set with NCI-H1299 [1]; in data set [3]) were 74.1% and 69.1%, respectively.

With `Cc1cc(O)cc(CNc2ccc(Cl)cc2NCc2cc(C)cc(O)c2)c1`, the inhibition at 30 µM is 60.4% in the data set on NCI-H1299 [1] and 75% in data set [3].

As to `COc1ccc(CNc2ccc(Cl)cc2NCc2ccc(OC)c(O)c2)cc1O`, the inhibition at 30 µM is 22% in the data set on NCI-H1299 [1] and 42.2% in data set [3].

With `Oc1cc(CNc2ccc(Cl)cc2NCc2ccc(F)c(O)c2)ccc1F`, the inhibition at 30 µM in the data set with NCI-H1299 [1] came to 22.1%; in data set [3] it was 24.1%.

With `O=C(Oc1cccc(O)c1)c1cccc(F)c1C(=O)Oc1cccc(O)c1`, the inhibition at 30 µM in the data set on NCI-H1299 [1] was determined as 15.3%; in data set [3], 78.2%.

In the case of `Oc1cccc(COc2ccc(Cl)cc2OCc2cccc(O)c2)c1`, the inhibition at 30 µM was 14.3% in the data set on NCI-H1299 [1] and 91.2% in data set [3].

With `Oc1ccc(Cl)c(CNc2ccc(Cl)cc2NCc2cc(O)ccc2Cl)c1`, the inhibition at 30 µM with NCI-H1299 [1] stood at 70.8%; in data set [3], 80.7%.

On to `Oc1cccc(CCc2cccc(F)c2CCc2cccc(O)c2)c1`, for which the inhibition at 30 µM in the data set with NCI-H1299 [1] is -22.7%; in data set [3] it was 60.7%.
